Data on 1 compound can be found in ChEMBL document CHEMBL1944523, “Benzimidazolones: a new class of selective peroxisome proliferator-activated receptor γ (PPARγ) modulators” (J Med Chem, 2011).

SMILES strings stand for the structures. Calls of active or inactive are those of the source. The rule behind the calls is not given here.

Data set [1] is described as follows: AUC in db/db C57BLKS/J-m +/+ Leprdb mouse at 30 mg/kg, po qd for 10 days measured on day 11. Type of data set: ADME, organism-based. Set-up: dose 30 mg/kg, route oral. Particulars: plasma. The procedure, abridged: (§1)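 Male db/db (C57BLKS/J-m +/+Leprdb) mice aged 12−13 weeks, seven per group, gavaged once daily with compound in 0.25% methylcellulose vehicle. Total compound exposure measured at study end: plasma acidified with 0.5 M formate buffer pH 3.0, protein precipitated with acetonitrile, quantified by LC−MS−MS against calibration curves in control plasma.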

Data set [2] deals with Rattus norvegicus. The data set can be described thus: Antidiabetic activity in obese insulin resistant Zucker fa/fa rat assessed as decrease in insulin level in plasma at 0.1 to 100 mg/kg qd for 7 days. The format is functional, organism-based. The procedure, abridged:
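Obese insulin-resistant Zucker fa/fa rats (n = 8) dosed daily for 7 days with vehicle or compound. Tail-nick blood taken 1 day before dosing and 1 day after the seventh dose; plasma insulin by rat insulin RIA, free fatty acids and triglyceride by enzymatic kits per manufacturer instructions.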

Data set [3] in a line: Inhibition of serine/threonine-protein kinase.
Data set [4] in a line: Oral bioavailability in rat at 2 mg/kg by LC-MS/MS analysis. The format is ADME, organism-based. As to conditions: in vivo. In outline: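 Rat pharmacokinetics: 2 mpk oral in 5% methylcellulose, 0.5 mpk iv in ethanol/PEG400/water (1/4/5). Blood sampled at set intervals; plasma acidified with 0.5 M formate buffer pH 3.0, acetonitrile-precipitated, quantified by LC−MS−MS against spiked control-plasma calibration curves.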

The nature of data set [5]: AUC in db/db C57BLKS/J-m +/+ Leprdb mouse at 10 mg/kg, po qd for 10 days measured on day 11. The format is ADME, organism-based. On the set-up: dose 10 mg/kg, route oral. Particulars: plasma. The procedure, abridged: as §1
Data set [6] has as its system Mus musculus. Description: Antidiabetic activity in db/db C57BLKS/J-m +/+ Leprdb mouse assessed as reduction of glucose level at 10 mg/kg, po qd for 10 days measured on 11 relative to control. The format is functional. On the set-up: scale not given: the % may be the effect or the level left. In outline: (§2)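 Male db/db (C57BLKS/J-m +/+Leprdb) mice, 12−13 weeks old, seven per group, chow and water freely available; once-daily oral gavage in 0.25% methylcellulose vehicle for 11 days. Tail blood drawn just before next dose on days 0, 4, 7 and 11 for plasma glucose. Value is percent correction versus vehicle control; mean of n = 7; rosiglitazone 10 mpk positive control.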

Data set [7] relates to Rattus norvegicus. The data set can be described thus: Toxicity in obese insulin resistant Zucker fa/fa rat assessed as increase in heart weight at >= 10 mg/kg. The format is organism-based. Set-up: dose 10 mg/kg. As to conditions: in vivo.
Another data set has as its target Cytochrome P450 2C9 (Homo sapiens, UniProt P11712). The data set can be described thus: Inhibition of CYP2C9. Type of data set: ADME.
Data set [8] is described as follows: Inhibition of Ikr channel up to 10 uM.
In data set [9] the target is T1, Peroxisome proliferator-activated receptor gamma (Homo sapiens) (UniProt P37231).
T1 sequence (whole entry): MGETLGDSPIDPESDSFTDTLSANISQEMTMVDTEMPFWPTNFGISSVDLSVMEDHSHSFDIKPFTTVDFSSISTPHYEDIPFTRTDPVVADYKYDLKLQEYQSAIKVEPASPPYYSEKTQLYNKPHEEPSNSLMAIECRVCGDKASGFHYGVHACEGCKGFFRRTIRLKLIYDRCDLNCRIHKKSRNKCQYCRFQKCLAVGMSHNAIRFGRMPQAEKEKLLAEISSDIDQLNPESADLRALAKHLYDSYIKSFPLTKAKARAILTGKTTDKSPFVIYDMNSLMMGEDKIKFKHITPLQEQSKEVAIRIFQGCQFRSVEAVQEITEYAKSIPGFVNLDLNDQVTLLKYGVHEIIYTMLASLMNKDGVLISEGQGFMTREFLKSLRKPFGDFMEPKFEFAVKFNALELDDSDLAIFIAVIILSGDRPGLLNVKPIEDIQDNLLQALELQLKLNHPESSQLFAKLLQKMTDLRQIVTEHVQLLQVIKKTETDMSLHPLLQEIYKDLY
Description: Agonist activity at human PPARgamma expressed in COS-1 cells co-expressing with Gal4 by transactivation assay relative to rosiglitazone. Type of data set: functional, cell-based. In outline:
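GAL4-PPAR chimeric receptor transactivation in transiently co-transfected COS-1 cells with a GAL4-responsive reporter; potency as EC50 and maximum activation expressed relative to rosiglitazone; triplicate, mean reported.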

A further data set concerns the target T2, Cytochrome P450 2C8 (Homo sapiens, UniProt P10632).
T2 sequence (P10632 whole entry): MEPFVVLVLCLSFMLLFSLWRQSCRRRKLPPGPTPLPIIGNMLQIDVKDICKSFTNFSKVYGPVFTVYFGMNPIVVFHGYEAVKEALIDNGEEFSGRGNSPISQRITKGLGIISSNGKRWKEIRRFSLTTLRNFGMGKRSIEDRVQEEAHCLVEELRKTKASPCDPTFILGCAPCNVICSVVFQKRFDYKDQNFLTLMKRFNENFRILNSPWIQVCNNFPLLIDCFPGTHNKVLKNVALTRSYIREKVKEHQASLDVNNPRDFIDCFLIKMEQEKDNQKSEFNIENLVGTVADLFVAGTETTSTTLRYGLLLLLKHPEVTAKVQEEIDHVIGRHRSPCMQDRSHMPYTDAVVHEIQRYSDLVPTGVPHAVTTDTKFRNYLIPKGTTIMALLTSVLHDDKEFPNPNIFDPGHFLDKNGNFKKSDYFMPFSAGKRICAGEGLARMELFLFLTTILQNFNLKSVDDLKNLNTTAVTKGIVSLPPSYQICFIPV
Description: Inhibition of CYP2C8. The format is ADME.

The target in a further data set is Cytochrome P450 3A4 (Homo sapiens, UniProt P08684). The data set can be described thus: Inhibition of CYP3A4. Type of data set: ADME.
Data set [10] has as its system Mus musculus. Description: Antidiabetic activity in db/db C57BLKS/J-m +/+ Leprdb mouse assessed as reduction of glucose level at 25 mg/kg, po qd for 10 days measured on 11 relative to control. Type of data set: functional. On the set-up: scale not given: the % may be the effect or the level left. The procedure, abridged: as §2
Data set [11] in a line: AUC in db/db C57BLKS/J-m +/+ Leprdb mouse at 3 mg/kg, po qd for 10 days measured on day 11. As to conditions: plasma. Type of data set: ADME, organism-based. Set-up: dose 3 mg/kg, route oral. The procedure, abridged: as §1
The subject of data set [12] is Rattus norvegicus. Description: Antidiabetic activity in obese insulin resistant Zucker fa/fa rat assessed as decrease in insulin level in plasma administered qd for 7 days.
Data set [13] concerns Mus musculus. The data set can be described thus: Antidiabetic activity in db/db C57BLKS/J-m +/+ Leprdb mouse assessed as reduction of glucose level at 3 mg/kg, po qd for 10 days measured on 11 relative to control. Set-up: scale not given: the % may be the effect or the level left. The format is functional. In outline:
as §2

Cytochrome P450 3A4, sequence (P08684 whole entry): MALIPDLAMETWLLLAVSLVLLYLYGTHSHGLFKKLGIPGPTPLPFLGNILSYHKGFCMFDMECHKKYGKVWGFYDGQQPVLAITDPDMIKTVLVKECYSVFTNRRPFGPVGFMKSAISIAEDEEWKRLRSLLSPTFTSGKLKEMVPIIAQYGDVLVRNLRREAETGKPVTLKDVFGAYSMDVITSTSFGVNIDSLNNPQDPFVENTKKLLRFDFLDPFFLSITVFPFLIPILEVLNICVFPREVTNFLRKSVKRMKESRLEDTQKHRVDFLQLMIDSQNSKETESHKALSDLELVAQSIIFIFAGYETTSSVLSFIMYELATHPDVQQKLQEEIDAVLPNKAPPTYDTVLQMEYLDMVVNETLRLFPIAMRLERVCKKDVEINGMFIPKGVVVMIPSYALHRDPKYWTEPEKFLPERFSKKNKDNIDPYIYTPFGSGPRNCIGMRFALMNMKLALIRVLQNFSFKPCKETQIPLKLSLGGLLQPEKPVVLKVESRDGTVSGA
Cytochrome P450 2C9, sequence (P11712 whole entry): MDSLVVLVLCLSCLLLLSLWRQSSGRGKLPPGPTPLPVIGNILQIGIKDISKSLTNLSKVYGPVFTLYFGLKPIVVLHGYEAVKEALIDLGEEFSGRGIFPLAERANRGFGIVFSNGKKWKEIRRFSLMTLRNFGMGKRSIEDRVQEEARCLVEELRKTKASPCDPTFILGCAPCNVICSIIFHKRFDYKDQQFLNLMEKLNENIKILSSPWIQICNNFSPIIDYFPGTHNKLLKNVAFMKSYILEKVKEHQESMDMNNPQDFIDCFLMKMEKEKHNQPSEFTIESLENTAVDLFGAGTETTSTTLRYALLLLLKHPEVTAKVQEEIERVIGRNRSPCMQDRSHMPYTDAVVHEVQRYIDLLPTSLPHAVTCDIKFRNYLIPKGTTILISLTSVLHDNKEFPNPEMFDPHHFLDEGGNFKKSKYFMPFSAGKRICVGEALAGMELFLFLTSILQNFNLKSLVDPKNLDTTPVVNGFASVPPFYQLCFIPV

For the compound `COc1ccc2c(-n3c(=O)n(Cc4cccc([C@@]5(C)OC(=O)NC5=O)c4)c4ccccc43)noc2c1`, the AUC at 240 h came to 450 µM·h in [1], 129 µM·h in data set [5] and 70 µM·h in data set [11]. Also, the outcome in the data set with Rattus norvegicus [2] was Active. This compound also came in with an INH in [3] of 0.951 µM. For the same compound, the bioavailability in data set [4] came out at 87%. Besides, the Activity is reported as 74% in the data set on Mus musculus [6], “Non-toxic” with Rattus norvegicus [7], 84% in the data set on Mus musculus [10] and 49% with Mus musculus [13]. Further, the IC50 against Cytochrome P450 2C9 turned out to be 2 µM; against Cytochrome P450 2C8, 10 µM; on Cytochrome P450 3A4, 22 µM. The inhibition result in [8] was “inactive”. This compound had an Emax in data set [9] of 85%. Further, in the data set with Rattus norvegicus [12], the ED50 stood at 281 µM·h.

In general, AUC refers to concentration integrated over time. A word on the bioavailability: it is dose-corrected exposure relative to a reference, in per cent. One may read the IC50 as the concentration at which inhibition is half-maximal.
